{"source": "paper PMC6133219", "about": "(Anti-Cancer Drugs, 2018)", "key": {"[1]": {"test_system": "MDA-MB-231-LM2 lung metastases", "assay": "MDA-MB-231-LM2 lung metastases model in SCID-beige mice", "type": "in vivo, mouse", "conditions": "for antitumor effect: MDA-MB-231-LM2, DZ-2384 0.5, 1.5, 4.5 mg/kg, docetaxel 2, 4 mg/kg", "how_it_was_run": "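Female SCID-beige mice (6–8 weeks) received 2.5×10^5 MDA-MB-231-LM2 cells via lateral tail vein. About 2 weeks later, mice with confirmed lung metastases were randomized by bioluminescent burden. They then got four biweekly iv injections in cremophor EL:ethanol:saline (5:5:90). Weekly imaging used D-luciferin 150 mg/kg ip. Survival was analysed by Kaplan–Meier log-rank; body weight was measured 2–3 times weekly.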"}, "[2]": {"conditions": "patients receiving docetaxel 100 mg/m^2 for TNBC; cited from earlier work"}, "[3]": {"conditions": "cited from earlier work"}, "[4]": {"assay": "Maximum tolerated dose in nontumor bearing NSG mice", "type": "in vivo, mouse", "how_it_was_run": "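Each compound was given to four mice of the relevant strain as four biweekly iv injections. General condition was checked at least three times weekly. Endpoints were >20% weight loss for more than three consecutive days, death, or severe distress. Weights, clinical signs and survival were recorded until 1 week after the last dose.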"}, "GCRC-1945 PDX": {"test_system": "GCRC-1945 PDX", "assay": "Orthotopic TNBC PDX GCRC-1945 model in NSG mice", "type": "in vivo, mouse", "conditions": "for median survival: GCRC-1945 at MED (DZ-2384 1.25 mg/kg, paclitaxel 10 mg/kg), vehicle 36 days", "how_it_was_run": "(§1)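 PDX tumor fragments (1–1.5 mm3) were implanted into the left fat pad of female NSG mice (6–8 weeks), passaged ≤8 times. Mice were randomized at 100–250 mm3 and treated iv once weekly for 4 weeks, with doses set as fractions of each agent's MTD. Caliper volume was calculated as 4/3π[(a/2)×(b/2)^2]. Kaplan–Meier log-rank and Student's t-test were used.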"}, "GCRC-2076 PDX": {"test_system": "GCRC-2076 PDX", "assay": "Orthotopic TNBC PDX GCRC-2076", "type": "in vivo, mouse", "conditions": "for median survival: GCRC-2076 at 0.5x MTD, vehicle 30 days", "how_it_was_run": "as §1"}, "MDA-MB-231-BrM2": {"test_system": "MDA-MB-231-BrM2", "assay": "Brain metastatic tumor model, intracranial MDA-MB-231-BrM2 in NSG mice", "type": "in vivo, mouse", "conditions": "for body weight loss: MDA-MB-231-BrM2 brain model, DZ-2384 10 mg/kg, paclitaxel 40 mg/kg", "how_it_was_run": "(§2)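 Cells were implanted intracranially into the right frontal lobe of female NSG mice (6–8 weeks): MDA-MB-231-BrM2 at 7.5×10^4 cells, or luciferase-expressing GCRC-1945 at 1×10^5 cells. Mice were randomized by bioluminescent tumor burden, then dosed iv biweekly for 2 weeks in cremophor EL:ethanol:saline (5:5:90). Imaging was weekly (D-luciferin 150 mg/kg ip, 10 min prior; photon flux). Survival was analysed by Kaplan–Meier log-rank and weights tracked.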"}, "GCRC-1945": {"test_system": "GCRC-1945", "assay": "Brain metastatic tumor model, intracranial GCRC-1945 in NSG mice", "type": "in vivo, mouse", "conditions": "for body weight loss: GCRC-1945 brain model, DZ-2384 10 mg/kg, paclitaxel 40 mg/kg", "how_it_was_run": "as §2"}, "[5]": {"type": "in vivo, mouse", "how_it_was_run": "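Female NSG mice bearing MDA-MB-231-BrM2 mammary fat pad tumors received a single iv bolus of 10 or 40 mg/kg, depending on compound, in cremophor:ethanol:saline (5:5:90); n=4 per time point. Sampling was at 0–24 h. Plasma was taken, then mice were perfused with 20 ml saline via the left ventricle before brain, heart, lung and tumor harvest. Homogenates were measured by LC–MS/MS; tissue/plasma AUC0–∞ ratios were calculated.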"}, "RenCa tumors": {"test_system": "RenCa tumors", "assay": "RenCa syngeneic renal carcinoma model in Balb/c mice", "type": "in vivo, mouse", "conditions": "within the first 18 days of treatment", "how_it_was_run": "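Balb/c mice (6–8 weeks) were injected with 2.5×10^5 RenCa cells in the left lower flank, then randomized at 100–150 mm3 (n=7/group). On day 1 they got a single iv dose of test compound (14 mg/kg) or cremophor EL:ethanol:saline vehicle. From 4 days later, they received biweekly ip anti-CTLA-4 (9H10) or rat IgG2a isotype (2A3) at 10 mg/kg for 2 weeks. Individual tumor volumes were measured 2–3 times weekly.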"}}, "data": [{"smiles": "CC(=O)O[C@@]12CO[C@@H]1C[C@H](O)[C@@]1(C)C(=O)[C@H](O)C3=C(C)[C@@H](OC(=O)[C@H](O)[C@@H](NC(=O)OC(C)(C)C)c4ccccc4)C[C@@](O)([C@@H](OC(=O)c4ccccc4)[C@H]21)C3(C)C", "note": "[docetaxel, reference compound]", "values": [{"measurement": "antitumor effect", "setting": "[1]", "result": "effective at only the 4 mg/kg dose"}, {"measurement": "weight loss", "setting": "[1]; MDA-MB-231-LM2 model, 4 mg/kg docetaxel (MED)", "result": "more than 10%"}, {"measurement": "exposure in patients", "setting": "[2]", "result": "4.81 to 5.2", "unit": "µg·h/mL"}, {"measurement": "loss in digital and caudal nerve conduction velocity", "setting": "[3]; rat, docetaxel 10 mg/kg (lowest dose tested)", "result": "12–23%"}]}, {"smiles": "CC(=O)O[C@H]1C(=O)[C@@]2(C)[C@H]([C@H](OC(=O)c3ccccc3)[C@]3(O)C[C@H](OC(=O)[C@H](O)[C@@H](NC(=O)c4ccccc4)c4ccccc4)C(C)=C1C3(C)C)[C@]1(OC(C)=O)CO[C@@H]1C[C@@H]2O", "note": "[paclitaxel, reference compound]", "values": [{"measurement": "MTD at 2 weeks", "setting": "[4]; NSG, mouse, in vivo, iv", "result": 40, "unit": "mg/kg"}, {"measurement": "antitumor efficacy", "setting": "GCRC-1945 PDX; GCRC-1945, 0.5x MTD", "result": "equally effective"}, {"measurement": "median survival", "setting": "GCRC-1945 PDX", "result": 53, "unit": "days"}, {"measurement": "antitumor efficacy", "setting": "GCRC-2076 PDX; GCRC-2076, 0.25x MTD", "result": "not effective"}, {"measurement": "median survival", "setting": "GCRC-2076 PDX", "result": 69, "unit": "days"}, {"measurement": "body weight loss", "setting": "MDA-MB-231-BrM2", "result": "less than 10%"}, {"measurement": "body weight loss", "setting": "GCRC-1945", "result": "less than 10%"}, {"measurement": "half-life", "setting": "[5]; female, NSG, mouse, tumor, iv, 40 mg/kg", "result": 19.1, "unit": "h"}]}, {"smiles": "CC(C)[C@H](O)C(=O)N[C@H]1Cc2ccc3c(c2)[C@]2(C4=C(c5nc(CO)co5)N=C(O4)[C@H](C(C)(C)C)NC1=O)c1cc(F)ccc1N[C@@H]2O3", "note": "[DZ-2384]", "values": [{"measurement": "maximum tolerated dose (MTD)", "setting": "[4]; nontumor bearing NSG mice, iv biweekly for 2 weeks", "result": 10, "unit": "mg/kg"}, {"measurement": "antitumor efficacy", "setting": "GCRC-1945 PDX; GCRC-1945, 0.125x and 0.25x MTD", "result": "more effective than paclitaxel"}, {"measurement": "antitumor efficacy", "setting": "GCRC-1945 PDX; GCRC-1945, 0.5x MTD", "result": "equally effective"}, {"measurement": "median survival", "setting": "GCRC-1945 PDX", "result": 71, "unit": "days"}, {"measurement": "antitumor efficacy", "setting": "GCRC-2076 PDX; GCRC-2076, 0.25x and 0.5x MTD", "result": "more effective than paclitaxel"}, {"measurement": "median survival", "setting": "GCRC-2076 PDX", "result": 88, "unit": "days"}, {"measurement": "tumor free mice (bioimaging)", "setting": "[1]; MDA-MB-231-LM2, 4.5 mg/kg, 5 months after treatment initiation", "result": "four of nine"}, {"measurement": "median survival", "setting": "[1]; MDA-MB-231-LM2, 4.5 mg/kg, vehicle 37 days", "result": "more than 150 days"}, {"measurement": "antitumor effect", "setting": "[1]", "result": "profound antitumor effect at all doses tested"}, {"measurement": "body weight loss", "setting": "MDA-MB-231-BrM2", "result": "less than 10%"}, {"measurement": "efficacy (tumor burden, median survival vs vehicle)", "setting": "MDA-MB-231-BrM2; intracranial MDA-MB-231-BrM2, MTD, iv biweekly for 2 weeks", "result": "efficacious"}, {"measurement": "body weight loss", "setting": "GCRC-1945", "result": "less than 10%"}, {"measurement": "efficacy (tumor burden, median survival vs vehicle)", "setting": "GCRC-1945; intracranial GCRC-1945, MTD, iv biweekly for 2 weeks", "result": "efficacious"}, {"measurement": "proportion that accumulates in the brain relative to plasma exposure", "setting": "[5]; AUC ratio brain/plasma, single iv dose at MTD, NSG mice", "result": 15, "unit": "%"}, {"measurement": "accumulation in tumor tissue relative to plasma", "setting": "[5]; AUC ratio tumor/plasma, single iv dose at MTD, NSG mice", "result": 18, "unit": "fold"}, {"measurement": "maximum concentration (Cmax) ratio in tumor relative to plasma", "setting": "[5]; single iv dose at MTD, NSG mice", "result": 1.3}, {"measurement": "effect on tumor volume relative to vehicle control", "setting": "RenCa tumors", "result": "modest effects on tumor volume"}, {"measurement": "effects on peripheral nerves", "setting": "[3]; rat model of peripheral neuropathy, effective levels", "result": "no detrimental effects on peripheral nerves"}]}]}
